Assay results taken from ChEMBL document CHEMBL1154626, “Novel, potent, and selective quinoxaline-based 5-HT(3) receptor ligands. 1. Further structure-activity relationships and pharmacological characterization” (J Med Chem, 2009).
Activity calls are given as the source filed them. The rule behind the calls is not given here.

Columns and labels:
[1] = target: T1, 5-hydroxytryptamine receptor 3A (Rattus norvegicus, UniProt P35563); test: Displacement of [3H]LY278584 from 5HT3 receptor in rat cortical homogenate
T1 sequence (P35563 whole entry): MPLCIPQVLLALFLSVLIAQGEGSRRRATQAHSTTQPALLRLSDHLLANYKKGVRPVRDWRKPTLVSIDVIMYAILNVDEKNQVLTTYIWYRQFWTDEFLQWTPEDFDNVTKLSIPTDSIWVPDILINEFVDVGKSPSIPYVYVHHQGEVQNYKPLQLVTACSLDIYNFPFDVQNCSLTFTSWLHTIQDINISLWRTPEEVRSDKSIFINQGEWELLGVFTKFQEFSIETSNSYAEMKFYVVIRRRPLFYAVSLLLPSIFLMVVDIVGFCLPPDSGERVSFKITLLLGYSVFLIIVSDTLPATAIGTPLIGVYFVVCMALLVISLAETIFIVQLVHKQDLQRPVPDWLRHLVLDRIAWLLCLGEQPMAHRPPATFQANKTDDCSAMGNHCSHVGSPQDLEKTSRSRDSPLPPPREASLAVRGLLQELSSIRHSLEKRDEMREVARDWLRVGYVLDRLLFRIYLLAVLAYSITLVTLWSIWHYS
Summary of the method: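 Rat cortical homogenate, competition against [3H]LY278584 binding. Ki is the concentration giving half-maximal inhibition of binding, as the mean ± S.E.M. of three determinations.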

[2] = target: T2, 5-hydroxytryptamine receptor 3A (Cavia porcellus, UniProt O70212); test: Antagonist activity at 5HT3 receptor in spontaneously beating guinea pig right atrium assessed as inhibition of serotonin-induced maximum response by noncompetitive binding assay; assay type: tissue-based, Cardiac atrium; settings: read-out: IC50
T2 sequence (O70212 whole entry): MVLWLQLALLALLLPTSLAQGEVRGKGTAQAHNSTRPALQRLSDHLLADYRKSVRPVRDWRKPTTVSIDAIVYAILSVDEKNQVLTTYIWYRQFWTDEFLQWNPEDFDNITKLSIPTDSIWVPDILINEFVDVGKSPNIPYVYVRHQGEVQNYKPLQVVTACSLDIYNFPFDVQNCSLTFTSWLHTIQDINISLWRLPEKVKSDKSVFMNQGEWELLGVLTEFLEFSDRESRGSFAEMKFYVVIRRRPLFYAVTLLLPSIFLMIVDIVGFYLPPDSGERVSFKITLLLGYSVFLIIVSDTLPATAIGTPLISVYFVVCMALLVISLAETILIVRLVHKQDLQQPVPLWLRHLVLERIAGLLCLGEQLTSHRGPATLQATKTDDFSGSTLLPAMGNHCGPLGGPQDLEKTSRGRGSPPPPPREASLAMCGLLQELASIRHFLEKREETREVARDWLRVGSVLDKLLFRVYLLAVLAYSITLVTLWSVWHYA
Summary of the method: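 Spontaneously beating guinea pig right atria, exposed 30 min to test compound at 10 μM, followed by cumulative 5-HT log concentration-response curves versus control. Mean ± SEM of five to seven observations.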

[3] = system: Rattus norvegicus; test: Agonist activity at 5HT3 receptor in iv dosed Sprague-Dawley rat assessed as induction of bradycardia measured after 5 to 30 mins post-treatment by von Bezold-Jarisch reflex test; assay type: functional
Summary of the method: (§1)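 Urethane-anesthetized rats, compound given iv. Agonism was scored as the compound itself evoking the von Bezold-Jarisch reflex (bradycardia). Antagonism was tested by giving the compound iv 5, 15 or 30 min before phenylbiguanide (PBG) and scoring the reduction of PBG-evoked bradycardia. ED50 is the dose giving half of the maximal bradycardia evoked by the same compound.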

[4] = system: Rattus norvegicus; test: Antagonist activity at 5HT3 receptor in iv dosed Sprague-Dawley rat assessed as inhibition of 1-phenylbiguanide-induced bradycardia administered 5 mins before 1-phenylbiguanide challenge measured after 5 to 30 mins post-treatment by von Bezold-Jarisch reflex test; assay type: functional; summary of the method: as §1
[5] = system: Rattus norvegicus; test: Agonist activity at 5HT3 receptor in Sprague-Dawley rat assessed as induction of bradycardia at 10 ug/kg, iv measured after 5 to 30 mins post-treatment by von Bezold-Jarisch reflex test; assay type: functional; summary of the method: as §1
[6] = system: Rattus norvegicus; test: Antagonist activity at 5HT3 receptor in Sprague-Dawley rat assessed as inhibition of 1-phenylbiguanide-induced bradycardia at 10 ug/kg, iv administered 5 mins before 1-phenylbiguanide challenge measured after 5 to 30 mins post-treatment by von Bezold-Jarisch reflex test; assay type: functional; parameters: scale not given: the % may be the effect or the level left; summary of the method: as §1
[7] = system: Rattus norvegicus; test: Agonist activity at 5HT3 receptor in Sprague-Dawley rat assessed as induction of bradycardia at 50 ug/kg, iv measured after 5 to 30 mins post-treatment by von Bezold-Jarisch reflex test; assay type: functional; summary of the method: as §1
[8] = system: Rattus norvegicus; test: Antagonist activity at 5HT3 receptor in Sprague-Dawley rat assessed as inhibition of 1-phenylbiguanide-induced bradycardia at 50 ug/kg, iv administered 5 mins before 1-phenylbiguanide challenge measured after 5 to 30 mins post-treatment by von Bezold-Jarisch reflex test; assay type: functional; parameters: scale not given: the % may be the effect or the level left; summary of the method: as §1
[9] = target: T3, 5-hydroxytryptamine receptor 1A (Rattus norvegicus, UniProt P19327); test: Displacement of [3H]8-OHDPAT from 5HT1A receptor in rat hippocampus; assay type: tissue-based
T3 sequence (P19327 whole entry): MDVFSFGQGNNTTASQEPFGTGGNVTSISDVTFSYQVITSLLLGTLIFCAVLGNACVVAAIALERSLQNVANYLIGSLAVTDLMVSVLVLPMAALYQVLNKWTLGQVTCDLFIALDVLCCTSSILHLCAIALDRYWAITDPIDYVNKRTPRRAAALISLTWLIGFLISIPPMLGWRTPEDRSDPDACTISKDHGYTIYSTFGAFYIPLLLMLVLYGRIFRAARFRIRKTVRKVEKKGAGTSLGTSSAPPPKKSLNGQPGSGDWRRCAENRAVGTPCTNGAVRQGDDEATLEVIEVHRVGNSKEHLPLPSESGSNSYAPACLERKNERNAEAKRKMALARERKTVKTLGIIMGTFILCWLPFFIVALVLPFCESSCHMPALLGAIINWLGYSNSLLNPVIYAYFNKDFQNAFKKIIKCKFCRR

[10] = target: 5-hydroxytryptamine receptor 2A (Rattus norvegicus, UniProt P14842); test: Displacement of [3H]ketanserin from 5HT2A receptor in rat cortex
Sequence of 5-hydroxytryptamine receptor 2A (P14842 whole entry): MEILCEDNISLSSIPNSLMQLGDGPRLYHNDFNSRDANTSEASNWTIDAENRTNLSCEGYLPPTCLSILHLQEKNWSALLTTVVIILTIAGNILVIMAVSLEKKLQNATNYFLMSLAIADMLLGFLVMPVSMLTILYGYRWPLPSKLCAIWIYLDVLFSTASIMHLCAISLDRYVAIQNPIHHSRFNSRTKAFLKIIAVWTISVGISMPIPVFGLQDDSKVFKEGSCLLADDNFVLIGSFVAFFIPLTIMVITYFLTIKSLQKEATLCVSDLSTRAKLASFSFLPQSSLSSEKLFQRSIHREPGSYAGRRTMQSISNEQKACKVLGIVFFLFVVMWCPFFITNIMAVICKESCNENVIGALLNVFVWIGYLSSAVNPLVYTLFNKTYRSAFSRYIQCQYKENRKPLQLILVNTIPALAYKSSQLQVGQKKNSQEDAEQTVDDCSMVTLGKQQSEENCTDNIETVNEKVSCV

[11] = target: T4, Adrenergic receptor alpha-1 (Rattus norvegicus, UniProt P15823+P23944+P43140); test: Displacement of [3H]prazosin from adrenergic alpha1 receptor in rat cortex
T4 sequence (P15823 whole entry): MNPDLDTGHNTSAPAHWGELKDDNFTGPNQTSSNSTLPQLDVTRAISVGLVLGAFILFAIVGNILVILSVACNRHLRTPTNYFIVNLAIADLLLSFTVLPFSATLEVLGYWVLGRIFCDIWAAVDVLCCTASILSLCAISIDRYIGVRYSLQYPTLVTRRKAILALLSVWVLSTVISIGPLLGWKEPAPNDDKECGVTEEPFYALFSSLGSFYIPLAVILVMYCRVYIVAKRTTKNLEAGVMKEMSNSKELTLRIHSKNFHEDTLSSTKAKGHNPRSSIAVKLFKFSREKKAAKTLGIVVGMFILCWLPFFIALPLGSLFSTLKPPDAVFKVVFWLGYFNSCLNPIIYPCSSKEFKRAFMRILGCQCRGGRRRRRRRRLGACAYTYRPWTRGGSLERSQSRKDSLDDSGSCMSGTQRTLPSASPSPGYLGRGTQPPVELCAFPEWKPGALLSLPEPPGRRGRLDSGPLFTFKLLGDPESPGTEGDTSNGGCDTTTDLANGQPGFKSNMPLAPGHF
T4 sequence (P23944 whole entry): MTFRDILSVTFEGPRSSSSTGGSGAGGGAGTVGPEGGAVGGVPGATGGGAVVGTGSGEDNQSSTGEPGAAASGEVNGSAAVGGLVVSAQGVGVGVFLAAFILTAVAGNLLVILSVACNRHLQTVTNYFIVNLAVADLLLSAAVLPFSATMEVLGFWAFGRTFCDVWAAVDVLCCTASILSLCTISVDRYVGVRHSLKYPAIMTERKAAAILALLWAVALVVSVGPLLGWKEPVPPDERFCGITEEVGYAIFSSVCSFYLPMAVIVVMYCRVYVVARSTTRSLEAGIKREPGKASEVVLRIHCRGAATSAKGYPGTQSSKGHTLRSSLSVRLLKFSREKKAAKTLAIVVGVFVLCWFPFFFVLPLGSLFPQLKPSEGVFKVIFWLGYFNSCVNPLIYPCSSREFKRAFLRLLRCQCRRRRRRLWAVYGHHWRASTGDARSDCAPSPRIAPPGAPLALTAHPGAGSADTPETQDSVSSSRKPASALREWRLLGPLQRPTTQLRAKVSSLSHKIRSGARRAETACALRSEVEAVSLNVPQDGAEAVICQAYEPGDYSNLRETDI
T4 sequence (P43140 whole entry): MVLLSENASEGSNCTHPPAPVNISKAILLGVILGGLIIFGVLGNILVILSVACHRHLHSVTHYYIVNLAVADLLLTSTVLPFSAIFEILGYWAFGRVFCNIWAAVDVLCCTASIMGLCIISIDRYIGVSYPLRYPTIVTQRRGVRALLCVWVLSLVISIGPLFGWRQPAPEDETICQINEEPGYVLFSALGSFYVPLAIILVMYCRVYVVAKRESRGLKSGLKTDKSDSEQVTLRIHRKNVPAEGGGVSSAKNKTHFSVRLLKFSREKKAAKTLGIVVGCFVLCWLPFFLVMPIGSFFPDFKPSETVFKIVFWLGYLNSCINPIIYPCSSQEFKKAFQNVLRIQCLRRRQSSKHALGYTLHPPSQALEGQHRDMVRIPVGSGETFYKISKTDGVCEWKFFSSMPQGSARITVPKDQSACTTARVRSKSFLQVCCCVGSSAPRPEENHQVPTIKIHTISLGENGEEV

[12] = target: T5, Alpha-2A adrenergic receptor (Rattus norvegicus, UniProt P22909); test: Displacement of [3H]RX821002 from adrenergic alpha2 receptor in rat cortex
T5 sequence (P22909 whole entry): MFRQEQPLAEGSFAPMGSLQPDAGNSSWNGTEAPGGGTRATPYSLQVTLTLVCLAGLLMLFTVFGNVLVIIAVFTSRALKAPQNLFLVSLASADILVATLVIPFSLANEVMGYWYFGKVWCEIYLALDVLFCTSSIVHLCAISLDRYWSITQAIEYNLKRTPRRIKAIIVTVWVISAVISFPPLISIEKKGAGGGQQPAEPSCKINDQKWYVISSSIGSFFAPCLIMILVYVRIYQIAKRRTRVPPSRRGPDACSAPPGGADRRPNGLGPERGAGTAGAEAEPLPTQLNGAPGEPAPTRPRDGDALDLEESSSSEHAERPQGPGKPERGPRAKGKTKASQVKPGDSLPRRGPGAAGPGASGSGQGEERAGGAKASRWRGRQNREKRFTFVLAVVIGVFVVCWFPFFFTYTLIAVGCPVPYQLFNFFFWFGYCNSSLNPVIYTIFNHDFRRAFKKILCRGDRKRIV

[13] = target: D(1A) dopamine receptor (Rattus norvegicus, UniProt P18901); test: Displacement of [3H]SCH-23390 from dopamine D1 receptor in rat striatum
Sequence of D(1A) dopamine receptor (P18901 whole entry): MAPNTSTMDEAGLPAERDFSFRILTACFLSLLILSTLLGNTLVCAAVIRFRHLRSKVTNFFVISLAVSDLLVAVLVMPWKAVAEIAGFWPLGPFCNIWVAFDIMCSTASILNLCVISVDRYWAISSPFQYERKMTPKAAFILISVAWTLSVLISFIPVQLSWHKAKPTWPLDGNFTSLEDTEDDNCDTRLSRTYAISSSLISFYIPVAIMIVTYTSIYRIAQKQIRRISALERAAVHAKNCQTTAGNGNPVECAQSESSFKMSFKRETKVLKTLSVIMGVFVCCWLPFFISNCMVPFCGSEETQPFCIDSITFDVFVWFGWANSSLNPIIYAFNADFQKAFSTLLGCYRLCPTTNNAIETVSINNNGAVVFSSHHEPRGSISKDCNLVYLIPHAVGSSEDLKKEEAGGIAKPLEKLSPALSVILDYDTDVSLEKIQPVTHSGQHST

[14] = target: D(2) dopamine receptor (Rattus norvegicus, UniProt P61169); test: Displacement of [3H]spiperone from dopamine D2 receptor in rat striatum
Sequence of D(2) dopamine receptor (P61169 whole entry): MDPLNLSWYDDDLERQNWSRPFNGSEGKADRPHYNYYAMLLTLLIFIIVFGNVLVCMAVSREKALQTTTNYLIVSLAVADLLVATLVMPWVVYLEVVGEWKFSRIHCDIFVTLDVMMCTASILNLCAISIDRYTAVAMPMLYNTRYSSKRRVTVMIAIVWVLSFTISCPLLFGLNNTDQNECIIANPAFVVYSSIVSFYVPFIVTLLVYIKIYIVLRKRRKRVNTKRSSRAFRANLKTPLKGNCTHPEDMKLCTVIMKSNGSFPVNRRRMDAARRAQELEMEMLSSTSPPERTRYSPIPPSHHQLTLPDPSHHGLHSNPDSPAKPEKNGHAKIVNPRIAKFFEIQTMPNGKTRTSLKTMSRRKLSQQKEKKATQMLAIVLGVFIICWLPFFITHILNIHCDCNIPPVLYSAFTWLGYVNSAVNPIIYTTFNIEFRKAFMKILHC

[15] = system: Rattus norvegicus; test: Agonist activity at 5HT3 receptor in Sprague-Dawley rat assessed as induction of bradycardia at 100 ug/kg, iv measured after 5 to 30 mins post-treatment by von Bezold-Jarisch reflex test; assay type: functional; summary of the method: as §1
[16] = system: Rattus norvegicus; test: Antagonist activity at 5HT3 receptor in Sprague-Dawley rat assessed as inhibition of 1-phenylbiguanide-induced bradycardia at 100 ug/kg, iv administered 5 mins before 1-phenylbiguanide challenge measured after 5 to 30 mins post-treatment by von Bezold-Jarisch reflex test; assay type: functional; summary of the method: as §1
[17] = system: Rattus norvegicus; test: Plasma concentration in rat at 0.25 mg/kg, iv; assay type: ADME, organism-based; parameters: dose 0.25 mg/kg, route intravenous; settings: in vivo
Summary of the method: (§2)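 Rats dosed iv at 0.25–1 mg/kg and sacrificed 30 min after injection. Mean ± SEM of three animals. Brain/plasma ratio assumes 1 g tissue equals 1 mL water.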

[18] = system: Brain; test: Drug level in rat brain at 0.5 mg/kg, iv; assay type: ADME, organism-based; parameters: dose 0.5 mg/kg, route intravenous; settings: in vivo, BLD = below limit of detection; summary of the method: as §2
[19] = Ratio of drug level from brain to plasma in rat at 1 mg/kg, iv; assay type: ADME, organism-based; parameters: dose 1 mg/kg, route intravenous
Summary of the method: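 Rats given a single iv injection (0.25–1 mg/kg) and killed 30 min afterwards. Brain/plasma ratio calculated assuming 1 g tissue equals 1 mL water. Three animals per dose, mean ± SEM.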

[20] = target: 5-hydroxytryptamine receptor 4 (Cavia porcellus, UniProt O70528); test: Displacement of [3H]GR-113808 from 5HT4 receptor in guinea pig striatum
Sequence of 5-hydroxytryptamine receptor 4 (O70528 whole entry): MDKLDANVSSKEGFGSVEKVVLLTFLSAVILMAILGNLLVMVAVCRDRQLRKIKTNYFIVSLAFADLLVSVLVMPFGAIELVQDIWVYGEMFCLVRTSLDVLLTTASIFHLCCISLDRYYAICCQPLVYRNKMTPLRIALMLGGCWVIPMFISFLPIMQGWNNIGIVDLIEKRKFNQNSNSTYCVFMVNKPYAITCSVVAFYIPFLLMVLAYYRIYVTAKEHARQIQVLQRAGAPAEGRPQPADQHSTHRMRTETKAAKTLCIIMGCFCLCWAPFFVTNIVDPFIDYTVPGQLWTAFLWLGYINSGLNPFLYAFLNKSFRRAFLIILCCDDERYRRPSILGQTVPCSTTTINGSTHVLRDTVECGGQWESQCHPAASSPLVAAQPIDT

## Oc1ccc2c(c1)nc(N1CCN(Cc3c[nH]cn3)CC1)c1cccn12
[1]; read-out: Ki
  Ki: 2.25 nM
[2]
  IC50: 2630 nM
[3]
  ED50: 0.028 mg/kg
[4]
  ID50: 0.0065 mg/kg
[5]
  Activity: 45%
[6]
  Activity: 62%
[7]
  Activity: 50%
[8]
  Activity: 90%

## Fc1ccc2c(c1)nc(N1CCN(Cc3ncc[nH]3)CC1)c1cccn12
[1]; read-out: Ki
  Ki: 5.6 nM
[9]
  Ki: > 10000 nM
[10]
  Ki: > 10000 nM
[11]
  Ki: > 10000 nM
[12]
  Ki: > 10000 nM
[13]
  Ki: > 10000 nM
[14]
  Ki: > 10000 nM

## NNC(=O)CN1CCN(c2nc3cc(F)ccc3n3cccc23)CC1
[1]; read-out: Ki
  Ki: 44.3 nM
[3]
  ED50: 0.057 mg/kg
[5]
  Activity: inactive
[6]
  Activity: inactive
[8]
  Activity: inactive
[15]
  Activity: 80%
[16]
  Activity: inactive

## Cc1cccc2nc(N3CCN(Cc4c[nH]cn4)CC3)c3cccn3c12
[3]
  ED50: 0.037 mg/kg
[4]
  ID50: 0.0035 mg/kg
[5]
  Activity: inactive
[6]
  Activity: 60%
[11]
  Ki: > 10000 nM

## O=C(O)CN1CCN(c2nc3cc(F)ccc3n3cccc23)CC1
[2]
  IC50: 1880 nM
[3]
  ED50: 0.036 mg/kg
[17]
  concentration: 540 nM
[18]
  Drug uptake: BLD
[19]
  Kp: 0.03

## c1ccc2nc(N3CCNCC3)ccc2c1 [QUIPAZINE]
[20]
  Ki: > 10000 nM

## Fc1ccc2c(c1)nc(N1CCN(Cc3ccccc3)CC1)c1cccn12
[1]
  Ki: 13 nM

## Fc1ccc2c(c1)nc(N1CCN(CCc3cnc[nH]3)CC1)c1cccn12
[1]; read-out: Ki
  Ki: 330 nM
